pKi: −log10 of the molar value. Active and inactive are the calls of the source. The calls are words filed in the database; no cut-off is given here.
How the values were obtained:
MDA-MB-231 = assay: Growth inhibition of human MDA-MB-231 cells; assay type: functional; conditions: for CC50: read-out: LC50 (the source's name)
HCT-116 = assay: Growth inhibition of human HCT116 cells; assay type: functional
M14 = assay: Growth inhibition of human M14 cells; assay type: functional
[1] = Growth inhibition of human HCT15 cells; assay type: functional; conditions: for GI50 / TGI: HCT-15; for CC50: HCT-15, read-out: LC50 (the source's name)
NCI-H460 = assay: Growth inhibition of human NCI-H460 cells; assay type: functional
Chymotrypsinogen A = Chymotrypsinogen A (Bos taurus, UniProt P00766); assay: Inhibition of bovine pancreatic alpha-chymotrypsin using Suc-Leu-Leu-Val-Tyr-AMC as substrate by fluorescence assay
Summary of the method: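 Enzyme incubated at 20 °C in 50 mM Tris pH 8.0, 100 mM NaCl, 5 mM EDTA, 7.5% DMSO with varied inhibitor concentrations. Substrate hydrolysis followed for 10 min. Ki from progress curves; mean of three determinations.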

[2] = Cytotoxicity against human colon cancer cells assessed as cell growth at 10 uM relative to control; assay type: functional; conditions: Cancer cell lines, read-out: Activity
Summary of the method: (§1)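 Single-concentration screen against a panel of human cancer cell lines. Each value is the mean percent growth across the cell lines of that tumour subpanel.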

NCI-H322M = assay: Growth inhibition of human NCI-H322M cells; assay type: functional; conditions: for CC50: read-out: LC50 (the source's name)
[3] = Growth inhibition of human Hs 578T cells; assay type: functional; conditions: for CC50: read-out: LC50 (the source's name)
DU-145 = assay: Growth inhibition of human DU145 cells; assay type: functional; conditions: for CC50: read-out: LC50 (the source's name)
SR = assay: Growth inhibition of human SR cells; assay type: functional; conditions: for CC50: read-out: LC50 (the source's name)
TK-10 = assay: Growth inhibition of human TK10 cells; assay type: functional
[4] = Cytotoxicity against human CNSC cells assessed as cell growth at 10 uM relative to control; assay type: functional; conditions: read-out: Activity; summary of the method: as §1
[5] = Growth inhibition of human HCC2998 cells; assay type: functional; conditions: HCC 2998
NCI-H226 = assay: Growth inhibition of human NCI-H226 cells; assay type: functional; conditions: for CC50: read-out: LC50 (the source's name)
[6] = Growth inhibition of human BT549 cells; assay type: functional; conditions: for GI50 / TGI: BT-549; for CC50: BT-549, read-out: LC50 (the source's name)
HOP-62 = assay: Growth inhibition of human HOP62 cells; assay type: functional; conditions: for CC50: read-out: LC50 (the source's name)
K562 = assay: Growth inhibition of human K562 cells; assay type: functional; conditions: for CC50: read-out: LC50 (the source's name)
[7] = target: Proteasome Macropain subunit (Homo sapiens) (UniProt P49721); assay: Inhibition of trypsin-like activity of 20S proteasome in human erythrocytes using Boc-Leu-Arg-Arg-AMC as substrate by fluorescence assay; assay type: cell-based
Summary of the method: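 Human 20S proteasome 0.0025 mg/mL at 30 °C in 50 mM Tris pH 7.4, 50 mM NaCl, 0.5 mM EDTA, 0.03% SDS, 7.5% DMSO. Varied inhibitor concentrations; AMC release monitored continuously for 10 min, ex 380/em 460 nm. Ki derived from progress-curve IC50 fit.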

[8] = Growth inhibition of human RXF393 cells; assay type: functional; conditions: for GI50 / TGI: RXF 393; for CC50: RXF 393, read-out: LC50 (the source's name)
[9] = Growth inhibition of human UACC62 cells; assay type: functional; conditions: UACC-62
SW-620 = assay: Growth inhibition of human SW620 cells; assay type: functional
[10] = target: T1, Proteasome Macropain subunit MB1 (Homo sapiens) (UniProt P28074); assay: Inhibition of chymotrypsin-like activity of 20S proteasome in human erythrocytes using Suc-Leu-Leu-Val-Tyr-AMC as substrate at 20 uM by fluorescence assay relative to control
T1 sequence (whole entry): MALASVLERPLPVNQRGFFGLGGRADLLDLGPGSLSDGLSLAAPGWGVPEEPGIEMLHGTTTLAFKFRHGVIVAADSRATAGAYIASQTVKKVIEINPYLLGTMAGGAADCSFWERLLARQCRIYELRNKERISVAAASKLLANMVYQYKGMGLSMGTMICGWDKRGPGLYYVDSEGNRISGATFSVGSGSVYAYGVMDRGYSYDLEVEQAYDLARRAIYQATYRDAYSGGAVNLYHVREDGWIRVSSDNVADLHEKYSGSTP
Summary of the method: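 Single inhibitor concentration, equivalent DMSO as negative control. AMC fluorescence read at ex 380/em 460 nm; percent inhibition of ChT-L activity.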

[11] = Cytotoxicity against human NSCLC cells assessed as cell growth at 10 uM relative to control; assay type: functional; conditions: read-out: Activity; summary of the method: as §1
PC-3 = assay: Growth inhibition of human PC3 cells; assay type: functional; conditions: for CC50: read-out: LC50 (the source's name)
[12] = Growth inhibition of human OVCAR3 cells; assay type: functional; conditions: OVCAR-3
[13] = Growth inhibition of human NCI-ADR-RES cells; assay type: functional
[14] = Cytotoxicity against human melanoma cells assessed as cell growth at 10 uM relative to control; assay type: functional; conditions: read-out: Activity; summary of the method: as §1
786-0 = assay: Growth inhibition of human 786-0 cells; assay type: functional; conditions: for CC50: read-out: LC50 (the source's name)
IGROV-1 = assay: Growth inhibition of human IGROV1 cells; assay type: functional
[15] = Growth inhibition of human UACC257 cells; assay type: functional; conditions: for GI50 / TGI: UACC-257
[16] = Cytotoxicity against human ovarian cancer cells assessed as cell growth at 10 uM relative to control; assay type: functional; conditions: Cancer cell lines, read-out: Activity; summary of the method: as §1

Chain of Proteasome Macropain subunit (Homo sapiens) (P49721 whole entry): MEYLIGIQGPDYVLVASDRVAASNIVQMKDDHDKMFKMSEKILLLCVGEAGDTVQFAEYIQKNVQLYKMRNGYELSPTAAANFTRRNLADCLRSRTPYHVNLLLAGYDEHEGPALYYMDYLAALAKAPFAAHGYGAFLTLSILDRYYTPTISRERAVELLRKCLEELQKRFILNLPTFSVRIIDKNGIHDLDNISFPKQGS

CC(C)C[C@H](NC(=O)CCn1ccc2ccc(Br)cc2c1=O)B(O)O
GI50 (MDA-MB-231): 1.2 µM | TGI (MDA-MB-231): 12.2 µM | CC50 (MDA-MB-231): > 100 µM | GI50 (HCT-116): 0.34 µM | LC50 (HCT-116): > 100 µM | TGI (HCT-116): 2.55 µM | GI50 (M14): 0.36 µM | LC50 (concentration killing 50% of cells) (M14): > 100 µM | TGI (M14): 3.88 µM | GI50 [1]: 1.61 µM | TGI [1]: 22.1 µM | CC50 [1]: > 100 µM | GI50 (NCI-H460): 3.18 µM | LC50 (NCI-H460): > 100 µM | TGI (NCI-H460): > 100 µM | pKi (Chymotrypsinogen A; read-out: Ki): 4.63 | growth at 10 µM [2]: 4.45% | GI50 (NCI-H322M): > 100 µM | TGI (NCI-H322M): > 100 µM | CC50 (NCI-H322M): > 100 µM | GI50 [3]: 0.43 µM | TGI [3]: 6.2 µM | CC50 [3]: > 100 µM | GI50 (DU-145): 0.71 µM | TGI (DU-145): > 100 µM | CC50 (DU-145): > 100 µM | GI50 (SR): 0.26 µM | TGI (SR): 11.6 µM | CC50 (SR): > 100 µM | GI50 (TK-10): 0.37 µM | LC50 (TK-10): > 100 µM | TGI (TK-10): 15.6 µM | growth at 10 µM [4]: 6.51% | GI50 [5]: 1.14 µM | LC50 [5]: 8.42 µM | TGI [5]: 3.09 µM | GI50 (NCI-H226): 0.19 µM | TGI (NCI-H226): 0.42 µM | CC50 (NCI-H226): 0.95 µM | GI50 [6]: 0.36 µM | TGI [6]: 4.32 µM | CC50 [6]: > 100 µM | GI50 (HOP-62): 2.63 µM | TGI (HOP-62): 9.29 µM | CC50 (HOP-62): > 100 µM | GI50 (K562): 1.08 µM | TGI (K562): > 100 µM | CC50 (K562): > 100 µM | inhibition [7]: inactive | GI50 [8]: 0.28 µM | TGI [8]: 0.88 µM | CC50 [8]: 5.39 µM | GI50 [9]: 0.46 µM | LC50 (concentration killing 50% of cells) [9]: 28.5 µM | TGI [9]: 2.44 µM | GI50 (SW-620): 0.38 µM | LC50 (SW-620): > 100 µM | TGI (SW-620): > 100 µM | inhibition [10]: > 40% | growth at 10 µM [11]: 8.79% | GI50 (PC-3): 4.19 µM | TGI (PC-3): > 100 µM | CC50 (PC-3): > 100 µM | GI50 [12]: 0.33 µM | LC50 (concentration killing 50% of cells) [12]: 10.6 µM | TGI [12]: 1.21 µM | GI50 [13]: 17.4 µM | LC50 [13]: > 100 µM | TGI [13]: > 100 µM | growth at 10 µM [14]: -19.2% | GI50 (786-0): 0.82 µM | TGI (786-0): > 100 µM | CC50 (786-0): > 100 µM | GI50 (IGROV-1): 5.1 µM | LC50 (IGROV-1): > 100 µM | TGI (IGROV-1): > 100 µM | GI50 [15]: 0.73 µM | TGI [15]: 2.86 µM | growth at 10 µM [16]: 38.8%

CC(C)C[C@H](NC(=O)CCn1ccc2ncccc2c1=O)B(O)O
GI50 (MDA-MB-231): 7.94 µM | TGI (MDA-MB-231): 32.5 µM | CC50 (MDA-MB-231): > 100 µM | GI50 (HCT-116): 3.3 µM | LC50 (HCT-116): 86.2 µM | TGI (HCT-116): 16.5 µM | GI50 (M14): 4.11 µM | LC50 (concentration killing 50% of cells) (M14): 97.9 µM | TGI (M14): 22.3 µM | GI50 [1]: 21.3 µM | TGI [1]: > 100 µM | CC50 [1]: > 100 µM | GI50 (NCI-H460): 36.2 µM | LC50 (NCI-H460): > 100 µM | TGI (NCI-H460): > 100 µM | Ki (Chymotrypsinogen A): Not Active | growth at 10 µM [2]: 78.1% | GI50 (NCI-H322M): > 100 µM | TGI (NCI-H322M): > 100 µM | CC50 (NCI-H322M): > 100 µM | GI50 [3]: 15.6 µM | TGI [3]: > 100 µM | CC50 [3]: > 100 µM | GI50 (DU-145): 32.7 µM | TGI (DU-145): > 100 µM | CC50 (DU-145): > 100 µM | GI50 (SR): 3.18 µM | TGI (SR): > 100 µM | CC50 (SR): > 100 µM | GI50 (TK-10): 5.16 µM | LC50 (TK-10): > 100 µM | TGI (TK-10): 47.7 µM | growth at 10 µM [4]: 82.9% | GI50 [5]: 13.6 µM | LC50 [5]: 90.2 µM | TGI [5]: 35 µM | GI50 (NCI-H226): 2.68 µM | TGI (NCI-H226): 8.9 µM | CC50 (NCI-H226): 48 µM | GI50 [6]: 3.49 µM | TGI [6]: 12.5 µM | CC50 [6]: > 100 µM | GI50 (HOP-62): 29.8 µM | TGI (HOP-62): > 100 µM | CC50 (HOP-62): > 100 µM | GI50 (K562): 17.2 µM | TGI (K562): > 100 µM | CC50 (K562): > 100 µM | inhibition [7]: inactive | GI50 [8]: 3.29 µM | TGI [8]: 14.3 µM | CC50 [8]: 54.2 µM | GI50 [9]: 5.55 µM | LC50 (concentration killing 50% of cells) [9]: > 100 µM | TGI [9]: 48.8 µM | GI50 (SW-620): 4.62 µM | LC50 (SW-620): > 100 µM | TGI (SW-620): > 100 µM | inhibition [10]: > 40% | growth at 10 µM [11]: 80.3% | GI50 (PC-3): 41.4 µM | TGI (PC-3): > 100 µM | CC50 (PC-3): > 100 µM | GI50 [12]: 4.65 µM | LC50 (concentration killing 50% of cells) [12]: > 100 µM | TGI [12]: 31.9 µM | GI50 [13]: > 100 µM | LC50 [13]: > 100 µM | TGI [13]: > 100 µM | growth at 10 µM [14]: 60.4% | GI50 (786-0): 7.94 µM | TGI (786-0): > 100 µM | CC50 (786-0): > 100 µM | GI50 (IGROV-1): 60.2 µM | LC50 (IGROV-1): > 100 µM | TGI (IGROV-1): > 100 µM | GI50 [15]: 10.1 µM | TGI [15]: 47 µM | CC50 ([15]; UACC-257, read-out: LC50 (the source's name)): > 100 µM | growth at 10 µM [16]: 84.2%
